From ChEMBL document CHEMBL4513216, “Probing the Open Global Health Chemical Diversity Library for Multistage-Active Starting Points for Next-Generation Antimalarials” (ACS Infect Dis, 2020)

assay: Toxicity liver stage against HepG2, at 10uM; assay type: cell-based; set-up: test concentration 10 uM, cell line HepG2-A16-CD81EGFP; settings: human, HepG2-A16-CD81EGFP cells; read-out: INHIBITION
Summary of the method: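 Uninfected HepG2-A16-CD81EGFP cells, 3 × 10^3 per well, 1536-well, plated on prespotted compound at 10 μM final, parasite-free screening media added to match infected plates; puromycin 10 μM positive, DMSO 0.5% negative; run in parallel with 48 h PbLuc assay at 37 °C, 5% CO2; viability by CellTiter-Glo luminescence, normalized to controls.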

Row | SMILES | cytotoxicity at 10 µM [%]
1 | Cc1ccc(C)c(CSc2nnc([C@@H](N)C(C)C)o2)c1 | 5.95
2 | CCS(=O)(=O)N1CCc2ccc(NC(=O)Nc3ccccc3C)cc21 | 13.1
3 | CC(C)NC(=O)CCC(=O)N1CCC(c2noc3cc(F)ccc23)CC1 | 2.13
4 | Cc1cc(-c2nn3c(C4CCC4)nnc3s2)on1 | -5.65
5 | O=C(Nc1cccnc1)C1CN(C(=O)c2ccc3c(c2)OCO3)C1 | -11.7
6 | COc1ncc(NS(=O)(=O)c2cccc(C)c2)c(OC)n1 | 10.4
7 | CC(=O)N1CCc2nc(N3CCCC3)nc(C)c2C1 | -0.567
8 | CCOCc1cnc2n1CCN(C(=O)Cc1cccs1)C2C (stereo not drawn) | 8.04
9 | CNC(=O)N1CCN(C(=O)C(C)C)CC2(CC(=O)N(C)C2)C1 (stereo not drawn) | 7.43
10 | O=C(NCC1CCN(Cc2ccsc2)CC1)NC1CC1 | 6.82
11 | Cc1nccn1-c1nccnc1C1CCCN(C)C1 (stereo not drawn) | 2.2
12 | CN1CCC(C(=O)N2CCC(c3ccc4c(N)n[nH]c4n3)CC2)CC1 | 2.43
13 | CC1(C(=O)N2CCSCC2)CNCCO1 (stereo not drawn) | 4.79
14 | Cc1nn(C)c(C)c1-c1cncc(C2CCN(S(C)(=O)=O)CC2)n1 | 8.88
15 | O=S(=O)(NC1CCOC1)c1ccc(C(F)(F)F)nc1 (stereo not drawn) | 8.16
16 | O=C(CCCc1nc2ccccc2[nH]1)N1CCCC1c1ccncc1 (stereo not drawn) | 3.79
17 | CCc1noc(CNc2cccc(C(=O)N3CCSCC3)c2)n1 | -5.73
18 | COc1ccc(Cl)cc1CS(=O)(=O)Cc1noc(C)n1 | 2.32
19 | COc1cccc(C2(C(=O)NC3CCc4nccn4C3)CCCC2)c1 (stereo not drawn) | 2.74
20 | CC(c1ccncc1)N(C)C(=O)NCCOc1ccc(C#N)cc1 (stereo not drawn) | -15.5
21 | CC(C)(C)OC(=O)N1CCC(NC2CCS(=O)(=O)C2)CC1 (stereo not drawn) | -6.72
22 | O=C(c1cccc(F)c1F)N1CCn2c(nnc2C(F)(F)F)C1 | -8.22

Row | SMILES | cytotoxicity at 10 µM [%]
23 | COCCc1nc(-c2cnn3c(C)cc(C)nc23)no1 | 2.49
24 | CC(C)(O)CN1CCN(C(=O)c2cccn2Cc2cccnc2)CC1 | -0.787
25 | CC(=O)Nc1ccc(CNc2cccc(CS(C)(=O)=O)c2)cc1 | -6.91
26 | CCCC(NC(=O)c1cc(C)ccc1O)c1nnn[nH]1 (stereo not drawn) | -3.26
27 | CCc1nc(NS(=O)(=O)c2cc(C)c(F)cc2Cl)no1 | 15.8
28 | Cc1cnn(CCNCc2ccc(OCc3ccccn3)cc2)c1 | 0.686
29 | CC(=O)N1CCCN(Cc2nnc(C(C)(C)C)o2)CC1 | -4.13
30 | O=C(NCCCn1cccn1)C1(c2cccc(Cl)c2)CC1 | 17.9
31 | CC1(NC(=O)Cc2csc(-c3ccccc3Cl)n2)CCS(=O)(=O)C1 (stereo not drawn) | -9.81
32 | Cc1cc(C(=O)NC2CC(=O)N(C(C)C)C2=O)c(C)n1C(C)C (stereo not drawn) | -9.13
33 | CCSCCC(C)N(C)C(=O)c1ccc2nncn2c1 (stereo not drawn) | -5.4
34 | Cn1cc(S(=O)(=O)N2CCC(OCCCc3ccccc3)C2)cn1 (stereo not drawn) | 8.93
35 | CCN(C(=O)CNC1CCc2ncnn2C1)C1=CCCCC1 (stereo not drawn) | 0.701
36 | COc1ccc(C2CCCN2Cc2cnn(C)c2)cc1 (stereo not drawn) | 7.53
37 | CCN(CC1CCCO1)C(=O)NCCNC(=O)c1ccccc1F (stereo not drawn) | 5.63
38 | Cc1nc(C2(NCC(=O)NC(=O)NCc3cccs3)CCCCC2)no1 | -9.52
39 | COCCn1c2c(ccc1=O)CCN(C(=O)CC1CC1)CC2 | 2.24
40 | O=C(CC1CCCC1)N1C[C@@H]2CN(Cc3ccoc3)CCO[C@@H]2C1 | -79.3
41 | O=C(c1ccnnc1)N1C[C@H]2CN(Cc3cccc(F)c3)C(=O)[C@H]2C1 | -77.3
42 | Cc1noc(C)c1CN1CC[C@H]2C[C@H](c3ccncn3)O[C@@H]2C1 | -69.5
43 | O=C(O)c1cc(-c2ccncc2)cc(S(=O)(=O)N2CCSCC2)c1 | 3.26
44 | Cc1c(NC(=O)c2cnc[nH]2)cccc1C(=O)NC(C)(C)C | -6.46

Row | SMILES | cytotoxicity at 10 µM [%]
45 | CS(=O)(=O)N1CCCn2nc(CNc3ncccn3)cc2C1 | 4.83
46 | CN(C)c1nc2c(c(N3CCCC3)n1)CCN(C(=O)c1ccc[nH]1)CC2 | 7.81
47 | CN1CC2(CCCN(Cc3nnc(-c4ccccc4)o3)CC2)OC1=O (stereo not drawn) | 0.184
48 | O=C(c1ccccc1C(F)(F)F)N1C[C@@H](CN2CCOCC2)[C@@H](CO)C1 | -3.7
49 | O=C(Nc1ccc(-c2ccn[nH]2)cc1)C1CCCN(Cc2ccoc2)C1 (stereo not drawn) | -0.16
50 | COc1ccc2c(c1)C(C(=O)NCCN1CCOC1=O)CC(=O)N2 (stereo not drawn) | 8.68
51 | Cn1cnc2cc(C(=O)N3CCC(c4ccccc4C(=O)O)C3)cnc21 (stereo not drawn) | -8.98
52 | CS(=O)(=O)NC1CCN(C(=O)c2coc(CN3CCOCC3)c2)CC1 | 3.54
53 | O=C(CCn1cccc1)N1CCc2[nH]nc(COc3ccccc3)c2C1 | 7.54
54 | CN1CCC(N(C)C[C@H]2CC[C@@H](Cc3cccc(O)c3)O2)CC1 | -12.2
55 | Cc1nn(C)c(C)c1-c1cc(-c2cnn(C)c2C2CC2)c(C#N)c(N)n1 | 18
56 | Cc1cc2cccc(C(=O)N3CC[C@@H](N)[C@H](O)C3)c2o1 | -0.193
57 | Cc1cc(C)c2nc(CN3CCC(CN)CC3)cc(O)c2c1 | 2.55
58 | CN(C)CCN(C)C1CCN(C(C(=O)O)c2ccc(F)c(Cl)c2)CC1 (stereo not drawn) | 2.95
59 | CCOCc1nc(CSc2ccncc2)n(C2CCN(C)CC2)n1 | -1.45
60 | CN(C)C1CCCN(Cc2cccc(Cn3cccn3)c2)CC1 (stereo not drawn) | -12.6
61 | Cc1ccc(-c2cc(C(=O)N(C)Cc3noc4c3CCCC4)[nH]n2)o1 | -11
62 | CC1(COc2ccccc2)NCCc2[nH]cnc21 (stereo not drawn) | -0.254
63 | c1csc(CCC2CCCCN2Cc2noc(C3CC3)n2)c1 (stereo not drawn) | 0.562
64 | O=C(O)C(c1ccc2c(c1)OCO2)N1CCCC1 (stereo not drawn) | -3.04
65 | CCNC(=O)N1CCN(Cc2nc3ccccc3[nH]2)[C@@H]2CS(=O)(=O)C[C@@H]21 | 14.1
66 | CN(C)C(=O)C1CCN(Cn2nc(-c3ccc(F)cc3)oc2=O)CC1 | -2.06

Row | SMILES | cytotoxicity at 10 µM [%]
67 | O=C(Cc1ccccc1)NCCNCc1cccc(O)c1 | -0.206
68 | Cn1c(C2CC2)nc2c1CCN(Cc1nc(Cc3ccccc3)no1)C2 | -6.37
69 | Cc1cnn(CC(C)NCc2nc(-c3cccs3)no2)c1 (stereo not drawn) | -7.64
70 | COc1cc(C(=O)NS(=O)(=O)c2cccc(C#N)c2)cc(OC)c1Br | -9.67
71 | Cc1cnn(CCNCc2csc(-c3ccccc3)n2)c1 | -9.48
72 | CCOC(=O)CN(C)C1CCc2ccccc21 (stereo not drawn) | 0.367
73 | Cc1cc(NC(=O)CCN2CCCCC2Cn2cccn2)no1 (stereo not drawn) | 2.14
74 | Cc1nc(C2CCCN2C(=O)CCOCc2ccccc2)no1 (stereo not drawn) | -2.4
75 | Cc1nn(C)c(Cl)c1C1CCCN1C(=O)c1cnn(C)c1C1CC1 (stereo not drawn) | 1.99
76 | CNC(=O)c1ccc(C(=O)N2CCCC(n3cc(C)cn3)C2)cn1 (stereo not drawn) | -0.884
77 | Cc1noc(C)c1CN(C)C(=O)NC1CCN(C2CC2)CC1 | -10.1
78 | Cc1cnc(CN(C)C2CCN(CC(=O)Nc3c(C)n[nH]c3C)C2)o1 (stereo not drawn) | -6.38
79 | CN(C)c1ncccc1CNS(=O)(=O)c1ccccc1F | -4.81
80 | CC(C)(C)c1cn2nc(N3CCC[C@@H]3CO)sc2n1 | 3.64
81 | COCCN1C(=O)CCC12CCC(NCc1cccnc1OC)CC2 (stereo not drawn) | 8.64
82 | CC(=O)NCC(=O)N1CCC2(CC1)NC(=O)CC2c1cccnc1 (stereo not drawn) | -72.5
83 | CN1CC[C@H]2[C@H](C[C@@H](CN3CCCC3)N2c2nccs2)C1 | 3.59
84 | CNC(=O)[C@@H]1C[C@H]2CN(Cc3ccc(C)s3)C[C@H]2N1C(C)=O | 2.76
85 | CS(=O)(=O)NCc1nnc2n1CCN(Cc1cccs1)CC2 | -71.7
86 | Cc1ccc(C(=O)N2CCC3(CCN(C(=O)c4cccnc4)C3)CC2)o1 | 0.101
87 | CC(=O)N1CCC2(CC1)COCCN2Cc1ccc(F)cc1 | 5.69
88 | O=C(c1c[nH]cn1)N1CCC(F)(F)C2(CCN(c3ccccn3)C2)C1 (stereo not drawn) | 11

Row | SMILES | cytotoxicity at 10 µM [%]
89 | CC1c2ncc(CN3CCN(C)CC3)n2CCN1Cc1cccnc1 (stereo not drawn) | -2.12
90 | CCS(=O)(=O)N1CCC2(CCN(Cc3cccc(OC)c3)CC2)CC1 | 2.5
91 | Cc1cccc(N2CC3(CCN(S(=O)(=O)C4CC4)C3)C2)n1 | 3.86
92 | CC(=O)N1CCC2(CC1)CN(C(=O)c1cccnc1)c1ccc(F)cc12 | -108
93 | COCCC1COC2(CCN(C(=O)c3cccnc3)CC2)C1 (stereo not drawn) | -72.4
94 | Cc1nc(CN2CCC3(CC2)CC(c2cccnc2)C(=O)N3C)cs1 (stereo not drawn) | 9.95
95 | O=C(NCc1cncc2c1CCN(C1CCOCC1)C2)c1ccno1 | -2.67
96 | O=C([C@H]1C[C@H]2OCC[C@H]2N(Cc2ccco2)C1)N1CCCO1 | 8.73
97 | CCCS(=O)(=O)N1CCOC2(CCCN(Cc3ccccn3)C2)C1 (stereo not drawn) | -0.58
98 | COCCN1CCOCC12CCN(Cc1ccn(C)n1)CC2 | -3.39
99 | CN1[C@H](Cn2cncn2)C[C@@H]2CN(C3CCOCC3)CC[C@@H]21 | 4.56
100 | O=C(O)c1cc2c(nc1-c1ccoc1)CCN(Cc1ccco1)CC2 | -78.9
101 | Cc1cccc(CN2C(=O)C[C@H]3[C@@H]2CCN3Cc2cccs2)n1 | -79.6
102 | COc1cc(N2C[C@@H]3COC[C@]3(COCc3ccncc3)C2)ncn1 | -72.4
103 | CCC1=N[C@@]2(CC[C@@H]3CN(Cc4ccc(C)cc4)C[C@@H]32)C(=O)N1C | -95
104 | Cc1cc(CN2C[C@@H]3COC[C@@H](C(=O)N4CCCCO4)[C@@H]3C2)no1 | -80.6
105 | CNC(=O)[C@@H](c1ccccc1)N1CCC[C@H]1C(=O)NCc1ccccn1 | 5.62
106 | COCCN1CCC2(CC1)CN(C(=O)C1CC1)c1ccc(F)cc12 | -0.213
107 | CCOCC(=O)N1Cc2nccn2CC(CN2CCCC2)C1 (stereo not drawn) | -76.3
108 | c1cnc(N2CCOC3(CCN(CC4CCCCC4)CC3)C2)nc1 | 0.256
